Measured values published in ChEMBL document CHEMBL3046420, “A new antifungal and cytotoxic C-methylated flavone glycoside from Picea neoveitchii” (2012).

Tests used:
Assay type in all cases: functional
[1] = Cytotoxicity against Spodoptera litura cells assessed as growth inhibition at 20 mg/L after 24 hr by MTT assay relative to control; details: read-out: GI
Procedure, shortened: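 SL cells were grown in Grace's insect medium with 9% newborn calf serum at 27.5 °C and used in log phase. Cells were seeded in 96-well plates for 24 h, then exposed for 24 h to compound (DMSO stock diluted in medium); controls got 0.5% DMSO. MTT (0.5 mg/mL) was added for 4 h, formazan dissolved in DMSO, and A570 read. Three separate experiments.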

[2] = test system: Thielaviopsis paradoxa; test: Antifungal activity against Ceratocystis paradoxa assessed as mycelial growth inhibition at 100 ug/disc after 2 to 4 days by disk diffusion method relative to control; details: for zone of inhibition at 100 µg/disc: read-out: DIZ; for inhibition of growth at 100 µg/disc: read-out: GI
Procedure, shortened: (§1)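 Disc diffusion on PDA in 90 mm Petri plates. Sterile 5 mm filter paper discs were loaded with 10 µL of a 10 mg/mL MeOH solution, air-dried and set at the plate centre. Four 5 mm fungal plugs were placed inverted 20 mm from the disc. Plates were incubated at 29 °C for 2–4 days, until growth in the MeOH blank reached the centre. The inhibitory zone was measured in mm and expressed as % of the carbendazim zone. Triplicate.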

[3] = test system: Alternaria mali; test: Antifungal activity against Alternaria mali assessed as mycelial growth inhibition at 100 ug/disk after 2 to 4 days by disk diffusion method relative to control; details: for zone of inhibition at 100 µg/disc: read-out: DIZ; for inhibition of growth at 100 µg/disc: read-out: GI; procedure, shortened: as §1
[4] = test system: Athelia rolfsii; test: Antifungal activity against Athelia rolfsii assessed as mycelial growth inhibition at 100 ug/disk after 2 to 4 days by disk diffusion method relative to control; details: Agroathelia rolfsii; for zone of inhibition at 100 µg/disc: read-out: DIZ; for inhibition of growth at 100 µg/disc: read-out: GI; procedure, shortened: as §1
[5] = test system: Pyricularia grisea; test: Antifungal activity against Magnaporthe grisea assessed as mycelial growth inhibition at 100 ug/disk after 2 to 4 days by disk diffusion method relative to control; details: for zone of inhibition at 100 µg/disc: read-out: DIZ; for inhibition of growth at 100 µg/disc: read-out: GI
Procedure, shortened: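 Modified disc diffusion on PDA in 90 mm plates. Each 5 mm filter disc was loaded with 10 µL of a 10 mg/mL MeOH solution, air-dried and placed at the plate centre. Four 5 mm fungal plugs were set 20 mm from the disc. MeOH discs served as blank and carbendazim as positive control. Plates were incubated at 29 °C for 2–4 days. Inhibition zone (mm) was expressed as % of the carbendazim zone. Triplicate.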

SMILES | inhibition of growth at 20 µg/mL [1] [%] | zone of inhibition at 100 µg/disc [2] [mm] | inhibition of growth at 100 µg/disc [2] [%] | zone of inhibition at 100 µg/disc [3] [mm] | inhibition of growth at 100 µg/disc [3] [%] | zone of inhibition at 100 µg/disc [4] [mm] | inhibition of growth at 100 µg/disc [4] [%] | zone of inhibition at 100 µg/disc [5] [mm] | inhibition of growth at 100 µg/disc [5] [%]
O=c1c(O[C@@H]2O[C@H](CO)[C@@H](O)[C@H](O)[C@H]2O)c(-c2ccc(O[C@@H]3O[C@H](CO)[C@@H](O)[C@H](O)[C@H]3O)cc2)oc2cc(O)cc(O)c12 | 23.1 | 0 | 0 | 2.4 | 24.2 | 3.7 | 31.9 | 0 | 0
COc1c(-c2ccc(O)cc2)oc2c(O[C@@H]3O[C@H](CO)[C@@H](O)[C@H](O)[C@H]3O)c(O)c(C)c(O)c2c1=O | 62.5 | 6.2 | 24.1 | 7.2 | 72.7 | 9.4 | 81 | 7.6 | 40.9
COc1c(-c2ccc(O[C@@H]3O[C@H](CO)[C@@H](O)[C@H](O)[C@H]3O)cc2)oc2c(O[C@@H]3O[C@H](CO)[C@@H](O)[C@H](O)[C@H]3O)c(O)c(C)c(O)c2c1=O | 64.4 | 0 | 0 | 4.3 | 43.4 | 4.8 | 41.4 | 5.7 | 30.6
O=c1cc(-c2ccc(O)cc2)oc2cc(O[C@@H]3O[C@H](CO)[C@@H](O)[C@H](O)[C@H]3O)cc(O)c12 [APIGETRIN] | 7.8 | 0 | 0 | 5.8 | 58.6 | 4.8 | 41.4 | 3.3 | 17.7
COC(=O)Nc1nc2ccccc2[nH]1 [CARBENDAZIM] | – | 25.7 | 100 | 9.9 | 100 | 11.6 | 100 | 18.6 | 100
COc1cc(CCCO)ccc1O[C@@H]1O[C@H](CO)[C@@H](O)[C@H](O)[C@H]1O [DIHYDROCONIFERIN] | 4 | 0 | 0 | 3.1 | 31.3 | 0 | 0 | 8.6 | 46.2
C[C@@H]1O[C@@H](OC[C@H]2O[C@@H](OC(=O)/C=C/c3ccccc3)[C@H](O)[C@@H](O)[C@@H]2O)[C@H](O)[C@H](O)[C@H]1O [GLEDITSCHIASIDE A] | 62.2 | 0 | 0 | 0 | 0 | 0 | 0 | 0 | 0
COc1cc([C@H]2Oc3c(O)cc(CCCO)cc3[C@@H]2CO)ccc1O[C@@H]1O[C@@H](C)[C@H](O)[C@@H](O)[C@H]1O [MASSONIANOSIDE B] | 17.9 | 5.6 | 21.8 | 8.8 | 88.9 | 0 | 0 | 7 | 37.6
C=C(C)[C@H]1Cc2c(ccc3c2O[C@@H]2COc4cc(OC)c(OC)cc4[C@@H]2C3=O)O1 [ROTENONE] | 74.4 | – | – | – | – | – | – | – | –
O=c1ccc2ccc(O[C@@H]3O[C@H](CO)[C@@H](O)[C@H](O)[C@H]3O)cc2o1 [SKIMMIN] | 15.3 | 1.5 | 5.8 | 0 | 0 | 2.8 | 24.1 | 0 | 0
O=C(/C=C/c1ccc(O)cc1)OC[C@H]1O[C@@H](Oc2c(-c3ccc(O)cc3)oc3cc(O)cc(O)c3c2=O)[C@H](O)[C@@H](O)[C@@H]1O [TILIROSIDE] | 65 | 7.1 | 27.6 | 5.5 | 55.6 | 2.6 | 22.4 | 0 | 0
